Laboratory results published in ChEMBL document CHEMBL4145604, “Jizanpeptins, Cyanobacterial Protease Inhibitors from a Symploca sp. Cyanobacterium Collected in the Red Sea” (J Nat Prod, 2018).
Calls of active or inactive are those of the source. No cut-off for these calls is given here. *1 amine or outer side, *2 acyl side, *3 side chain or, on linkers, in order; H or OH if unused. Where a SMILES comes first, the peptide text is derived from it. Bridges are numbered along the chain shown (N, C = ends). [ ]: non-standard residue; d: D form. The star is where a group is joined. Ahp(3S,6R)alloIle = CC[C@@H](C)[C@@H](C(=O)[*:2])N1C(=O)[C@@H](N[*:1])CC[C@H]1O; Propanoyl(2R-OMe,3-OSO3H) = CO[C@H](COS(=O)(=O)O)C(=O)*; NMeTyr(3-Br,OMe) = CN[C@@H](Cc1ccc(OC)c(Br)c1)C(=O)O; Cit = NC(=O)NCCC[C@H](N)C(=O)O; Butyryl = CCCC(=O)*

Assays:
Homo sapiens [1] = species: Homo sapiens; test: Selectivity ratio of IC50 for chymotrypsin (unknown origin) to IC50 for trypsin (unknown origin)
Trypsin = Trypsin (Homo sapiens, UniProt P07477+P07478+P35030); test: Inhibition of trypsin (unknown origin) assessed as reduction in conversion of N-benzoyl-L-arginine ethyl ester hydrochloride to N-benzoyl-L-arginine incubated for 5 mins measured for 30 secs by spectrophotometric method; type: protein assay
[2] = (§1) Inhibition of chymotrypsin (unknown origin) assessed as reduction in conversion of N-benzoyl-L-tyrosine ethyl ester to N-benzoyl-L-tyrosine incubated for 3 mins measured for 30 secs by spectrophotometric method; set-up: species or system Homo sapiens
NCI-H460 = test: Antiproliferative activity against human NCI-H460 cells up to 3 uM after 72 hrs by MTT assay; type: functional, cell-based
Procedure, shortened: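 NCI-H460 cells exposed for 72 h to 30 nM–3 μM compound from DMSO stocks, final DMSO 0.1%; apratoxin A (30 nM) positive control; MTT viability end-point, vehicle-treated cells set as 100%.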

HeLa = test: Antiproliferative activity against human HeLa cells up to 3 uM after 72 hrs by MTT assay; type: functional, cell-based
Homo sapiens [3] = species: Homo sapiens; test: as §1

Compound | Ratio IC50 (Homo sapiens [1]) | IC50 (Trypsin) | IC50 [2] | Activity (NCI-H460) | Activity (HeLa) | inhibition (Trypsin) | inhibition (Homo sapiens [3])
CC[C@@H](C)[C@H]1C(=O)N(C)[C@@H](Cc2ccc(OC)c(Br)c2)C(=O)N[C@@H]([C@@H](C)CC)C(=O)O[C@H](C)[C@H](NC(=O)[C@H](NC(=O)[C@@H](COS(=O)(=O)O)OC)C(C)C)C(=O)N[C@@H](CCCNC(=N)N)C(=O)N[C@H]2CC[C@@H](O)N1C2=O | 10 to 66 | 150 nM | > 10000 nM | inactive | inactive | – | –
CC[C@@H](C)[C@H]1C(=O)N(C)[C@@H](Cc2ccc(OC)c(Br)c2)C(=O)N[C@@H]([C@@H](C)CC)C(=O)O[C@H](C)[C@H](NC(=O)[C@@H](NC(=O)[C@@H](COS(=O)(=O)O)OC)C(C)C)C(=O)N[C@@H](CCCCN)C(=O)N[C@H]2CC[C@@H](O)N1C2=O | 19 | 72 nM | 1400 nM | inactive | inactive | – | –
CC[C@@H](C)[C@H]1C(=O)N(C)[C@@H](Cc2ccc(OC)c(Br)c2)C(=O)N[C@@H]([C@@H](C)CC)C(=O)O[C@H](C)[C@H](NC(=O)[C@@H](NC(=O)[C@@H](COS(=O)(=O)O)OC)[C@@H](C)CC)C(=O)N[C@@H](CCCCN)C(=O)N[C@H]2CC[C@@H](O)N1C2=O ({Propanoyl(2R-OMe,3-OSO3H)}-ITK[Ahp(3S,6R)alloIle][NMeTyr(3-Br,OMe)]I; ester 2-C) | 10 to 66 | 1000 nM | > 10000 nM | inactive | inactive | – | –
CC[C@@H](C)[C@H]1C(=O)N(C)[C@@H](Cc2ccc(OC)c(Br)c2)C(=O)N[C@@H]([C@@H](C)CC)C(=O)O[C@H](C)[C@H](NC(=O)[C@H](NC(=O)[C@H](O)COS(=O)(=O)O)C(C)C)C(=O)N[C@@H](CCCCN)C(=O)N[C@H]2CC[C@@H](O)N1C2=O | 10 to 66 | 160 nM | > 10000 nM | inactive | inactive | – | –
CCCC(=O)N[C@H](CCC(N)=O)C(=O)N[C@@H]1C(=O)N[C@@H](CCCNC(N)=O)C(=O)N[C@H]2CC[C@@H](O)N(C2=O)[C@@H]([C@H](C)CC)C(=O)N(C)[C@@H](Cc2ccc(OC)c(Br)c2)C(=O)N[C@@H](C(C)C)C(=O)O[C@@H]1C (Butyryl-[dQ]T[Cit][Ahp(3S,6R)alloIle][NMeTyr(3-Br,OMe)]V; ester 2-C) | – | – | – | Active | – | Active | Active
CC[C@@H](C)[C@H]1C(=O)N(C)[C@@H](Cc2ccc(OC)c(Br)c2)C(=O)N[C@@H]([C@@H](C)CC)C(=O)O[C@H](C)[C@H](NC(=O)[C@H](NC(=O)[C@@H](COS(=O)(=O)O)OC)C(C)C)C(=O)N[C@@H](CCCCN)C(=O)N[C@H]2CC[C@@H](O)N1C2=O | 10 to 66 | 190 nM | > 10000 nM | inactive | inactive | – | –
